The text below walks through data of ChEMBL document CHEMBL2062414, “Selected chromone derivatives as inhibitors of monoamine oxidase” (Bioorg Med Chem Lett, 2012).

One may read the IC50 as the point on the concentration scale where inhibition reaches its midpoint.

The target of data set [1] is T1, Amine oxidase [flavin-containing] A (Homo sapiens, UniProt P21397).
T1 sequence (P21397 whole entry): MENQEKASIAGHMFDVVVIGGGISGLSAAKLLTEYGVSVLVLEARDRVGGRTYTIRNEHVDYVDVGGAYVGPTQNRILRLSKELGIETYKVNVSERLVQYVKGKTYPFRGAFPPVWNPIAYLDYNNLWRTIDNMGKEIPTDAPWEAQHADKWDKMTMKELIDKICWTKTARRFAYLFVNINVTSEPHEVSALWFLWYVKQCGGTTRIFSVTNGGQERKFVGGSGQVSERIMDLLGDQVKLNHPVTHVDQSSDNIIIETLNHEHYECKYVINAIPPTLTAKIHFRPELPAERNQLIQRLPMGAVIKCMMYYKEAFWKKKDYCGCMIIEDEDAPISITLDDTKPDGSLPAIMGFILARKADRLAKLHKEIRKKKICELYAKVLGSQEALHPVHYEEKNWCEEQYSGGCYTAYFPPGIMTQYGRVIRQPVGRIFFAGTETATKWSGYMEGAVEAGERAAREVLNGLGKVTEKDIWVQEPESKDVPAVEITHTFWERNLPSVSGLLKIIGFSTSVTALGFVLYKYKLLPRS
Kind of data set: Inhibition of recombinant human MAO-A assessed as inhibition of kynuramine to 4-hydroxyquinoline conversion after 20 mins by fluorometry. A digest of the protocol:
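Recombinant human MAO-A was incubated with the mixed MAO-A/B substrate kynuramine. Activity was read fluorometrically as formation of 4-hydroxyquinoline. IC50 values are given as mean ± SD of triplicate determinations.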

For data set [2], the species on record is Homo sapiens. Kind of data set: Selectivity ratio of IC50 for recombinant human MAO-A to IC50 for recombinant human MAO-B. In a few lines: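 This is a selectivity index for MAO-B, computed as IC50(MAO-A)/IC50(MAO-B). Both IC50s were measured fluorometrically on recombinant human enzymes as kynuramine conversion to 4-hydroxyquinoline, in triplicate.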

Data set [3] addresses T2, Amine oxidase [flavin-containing] B (Homo sapiens, UniProt P27338).
T2 sequence (P27338 whole entry): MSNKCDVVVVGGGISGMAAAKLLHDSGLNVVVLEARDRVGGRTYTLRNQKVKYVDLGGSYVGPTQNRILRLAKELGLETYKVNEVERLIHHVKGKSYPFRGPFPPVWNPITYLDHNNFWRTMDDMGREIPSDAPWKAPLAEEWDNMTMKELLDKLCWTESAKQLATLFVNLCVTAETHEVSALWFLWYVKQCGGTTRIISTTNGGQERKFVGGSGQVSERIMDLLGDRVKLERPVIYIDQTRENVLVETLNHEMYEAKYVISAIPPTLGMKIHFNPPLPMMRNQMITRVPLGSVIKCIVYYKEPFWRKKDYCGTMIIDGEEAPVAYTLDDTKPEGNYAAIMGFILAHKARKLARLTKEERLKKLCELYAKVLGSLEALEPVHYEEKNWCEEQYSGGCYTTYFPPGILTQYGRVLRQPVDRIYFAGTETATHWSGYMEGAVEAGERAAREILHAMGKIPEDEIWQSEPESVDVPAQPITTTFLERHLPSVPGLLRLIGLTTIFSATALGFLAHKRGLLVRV
Kind of data set: Inhibition of recombinant human MAO-B assessed as inhibition of kynuramine to 4-hydroxyquinoline conversion after 20 mins by fluorometry.

Data set [4] concerns the target T2, Amine oxidase [flavin-containing] B. Nature of the data set: Reversible inhibition of recombinant human MAO-B assessed as recovered enzyme activity measuring residual rate of 4-hydroxyquinoline formation at 10 times IC50 preincubated for 30 mins followed by dilution to 0.1 time IC50 measured after 20 mins.

Turning to `O=c1ccoc2cccc(OCc3ccc(Br)cc3)c12`, the IC50 in data set [1] was 52.9 µM; in data set [3], 4.34 µM. Besides, the Ratio IC50 in data set [2] stood at 12.

For `O=C(O)c1coc2ccc(OCc3cccc(Br)c3)cc2c1=O`, the results for the IC50 in data set [1] and in data set [3] were 1.04 µM and 0.0028 µM, respectively. Moreover, the Activity in data set [4] turned out to be 68%. Besides, the Ratio IC50 in data set [2] turned out to be 371.

`CC(=O)c1cc(OCc2cccc(Br)c2)ccc1O`: the Ratio IC50 in data set [2] is 34.

For the compound `CC(=O)c1ccc(OCc2cccc(Br)c2)cc1O`, the Activity in data set [4] is recorded as 68%. In addition, the Ratio IC50 in data set [2] is 3950.

As for `CC(=O)c1c(O)cccc1OCc1cccc(Br)c1`, the Ratio IC50 in data set [2] came out at 17.

As for `O=C1CC(O)Oc2ccc(OCc3cccc(Br)c3)cc21` (centres undefined), in data set [1], the IC50 was found to be 1.53 µM. Also, the Activity in data set [4] is 68%.

As to `CC(=O)c1cc(OCc2ccc(Br)cc2)ccc1O`, the Ratio IC50 in data set [2] turned out to be 17.

In the case of `CC(=O)c1c(O)cccc1OCc1ccc(Br)cc1`, in data set [2], the Ratio IC50 turned out to be 53.

Consider `O=c1ccoc2ccccc12` [CHROMONE], for which the IC50 was determined as 39.9 µM in data set [1] and 54.9 µM in data set [3]. The Ratio IC50 in data set [2] is 1.

For the compound `O=c1ccoc2cccc(OCc3ccccc3)c12`, the IC50 in data set [1] was determined as 143 µM; in data set [3] it was 8.03 µM. For the same compound, the Ratio IC50 in data set [2] was determined as 18.

`O=Cc1coc2ccccc2c1=O`: the results for the IC50 in data set [1] and in data set [3] were 28.9 µM and 23.5 µM, respectively. Also, in data set [2], the Ratio IC50 is 1.

As for `O=Cc1coc2ccc(OCc3cccc(Br)c3)cc2c1=O`, the IC50 in data set [1] is 2.2 µM; in data set [3], 0.0037 µM. Besides, the Ratio IC50 in data set [2] worked out at 595.

For `O=C1CC(O)Oc2cccc(OCc3ccc(Br)cc3)c21` (centres undefined), the half-maximal inhibitory concentration (IC50) was 60.6 µM in data set [1] and 44.8 µM in data set [3]. The Ratio IC50 in data set [2] is 1.4.

On to `COC(=O)c1coc2ccc(OCc3cccc(Br)c3)cc2c1=O`, for which the IC50 in data set [1] amounted to 6.46 µM; in data set [3], 0.0774 µM. For the same compound, the Ratio IC50 in data set [2] was found to be 83.

In the case of `CC(=O)c1ccc(OCc2ccc(Br)cc2)cc1O`, the Ratio IC50 in data set [2] was found to be 569.
